The record followed here is ChEMBL document CHEMBL4813970, “Design, synthesis and evaluation of novel dimethylamino chalcone-O-alkylamines derivatives as potential multifunctional agents against Alzheimer's disease” (Eur J Med Chem, 2021).

Active and inactive are the calls of the source. The rule behind the calls is not given here.

The target in data set [1] is T1, Amyloid-beta precursor protein (Homo sapiens, UniProt P05067). Briefly: Disaggregation of self-induced amyloid beta (1 to 42) (unknown origin) at 25 uM measured by Thioflavin T based fluorometric assay relative to control.
Data set [2] is described as follows: Antioxidant activity of compound assessed as trolox equivalent antioxidant capacity by ORAC-FL assay. In kind it is functional.
The target in data set [3] is T2, Acetylcholinesterase (Rattus norvegicus, UniProt P37136).
T2 sequence (P37136 whole entry): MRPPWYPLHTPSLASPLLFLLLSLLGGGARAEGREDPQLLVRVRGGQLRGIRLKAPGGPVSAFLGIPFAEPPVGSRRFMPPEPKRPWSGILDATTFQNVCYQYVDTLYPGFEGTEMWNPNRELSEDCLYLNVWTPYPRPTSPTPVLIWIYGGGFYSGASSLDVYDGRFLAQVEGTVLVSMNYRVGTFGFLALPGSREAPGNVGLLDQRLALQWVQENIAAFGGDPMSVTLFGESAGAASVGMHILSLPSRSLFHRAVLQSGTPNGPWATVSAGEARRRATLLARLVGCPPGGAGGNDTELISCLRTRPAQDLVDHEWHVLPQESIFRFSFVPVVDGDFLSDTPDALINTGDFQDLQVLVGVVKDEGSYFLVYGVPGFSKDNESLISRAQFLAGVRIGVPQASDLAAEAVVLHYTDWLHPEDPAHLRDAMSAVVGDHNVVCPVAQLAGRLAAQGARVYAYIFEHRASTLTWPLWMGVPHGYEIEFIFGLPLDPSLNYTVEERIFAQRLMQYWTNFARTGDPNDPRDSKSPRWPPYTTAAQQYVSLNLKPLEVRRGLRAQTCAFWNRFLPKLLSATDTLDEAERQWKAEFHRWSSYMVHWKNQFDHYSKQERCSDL
Briefly: Inhibition of rat cortex homogenate acetylcholinesterase by Ellman's method. On the technique in general: Ellman's reagent forms a yellow product with free thiols.

The next data set concerns the target Butyrylcholinesterase (Rattus norvegicus, UniProt Q9JKC1). The data set is described as follows: Inhibition of rat serum BuChE by Ellman's method.
The target in data set [4] is Acetylcholinesterase (Electrophorus electricus, UniProt O42275). Briefly: Inhibition of electric eel AChE using acetylthiocholine iodide as substrate by Ellman's method.
Data set [5] has as its target Acetylcholinesterase (Electrophorus electricus) (UniProt O42275). The data set is described as follows: Mixed type inhibition of electric eel AChE assessed as decrease in Vmax by reciprocal Lineweaver-Burk plot analysis. As to conditions: dose 0.5-2 µM.
Data set [6] shares this target. The data set is described as follows: Mixed type inhibition of electric eel AChE assessed as increase in Km by reciprocal Lineweaver-Burk plot analysis. Conditions: dose 0.5-2 µM.
Data set [7] in a line: Metal chelating activity assessed as compound-Al3+ complex formation by measuring maximum absorption wavelength shifted from 444 nm to 468 nm by UV-Visible spectrophotometry. In outline:
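UV-vis spectra recorded from 200 to 600 nm on a multimode reader. Metals tested as CuCl2, FeSO4, ZnCl2 and AlCl3.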

For data set [8], the target named is T1, Amyloid-beta precursor protein. Briefly: Inhibition of Cu2+ induced amyloid beta (1 to 42 residues) (unknown origin) aggregation at 25 uM by thioflavin-T fluorescence method relative to control.
Data set [9] deals with T3, Amine oxidase [flavin-containing] B (Homo sapiens, UniProt P27338).
T3 sequence (P27338 whole entry): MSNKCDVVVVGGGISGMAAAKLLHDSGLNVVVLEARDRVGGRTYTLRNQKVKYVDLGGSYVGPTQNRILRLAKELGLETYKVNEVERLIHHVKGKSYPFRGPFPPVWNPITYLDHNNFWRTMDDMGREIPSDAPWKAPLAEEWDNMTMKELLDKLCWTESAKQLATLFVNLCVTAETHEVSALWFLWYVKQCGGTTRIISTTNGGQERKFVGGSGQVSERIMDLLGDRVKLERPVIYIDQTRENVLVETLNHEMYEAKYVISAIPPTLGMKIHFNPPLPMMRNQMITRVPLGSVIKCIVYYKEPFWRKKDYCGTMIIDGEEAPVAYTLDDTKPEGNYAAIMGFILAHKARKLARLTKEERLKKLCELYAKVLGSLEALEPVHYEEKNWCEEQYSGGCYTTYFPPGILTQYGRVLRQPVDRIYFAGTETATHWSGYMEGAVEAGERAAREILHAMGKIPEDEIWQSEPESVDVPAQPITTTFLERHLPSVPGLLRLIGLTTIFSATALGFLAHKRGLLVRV
Briefly: Inhibition of human recombinant MAO-B by multimode plate reader assay.

In data set [10] the target is T4, Amine oxidase [flavin-containing] A (Homo sapiens, UniProt P21397).
T4 sequence (P21397 whole entry): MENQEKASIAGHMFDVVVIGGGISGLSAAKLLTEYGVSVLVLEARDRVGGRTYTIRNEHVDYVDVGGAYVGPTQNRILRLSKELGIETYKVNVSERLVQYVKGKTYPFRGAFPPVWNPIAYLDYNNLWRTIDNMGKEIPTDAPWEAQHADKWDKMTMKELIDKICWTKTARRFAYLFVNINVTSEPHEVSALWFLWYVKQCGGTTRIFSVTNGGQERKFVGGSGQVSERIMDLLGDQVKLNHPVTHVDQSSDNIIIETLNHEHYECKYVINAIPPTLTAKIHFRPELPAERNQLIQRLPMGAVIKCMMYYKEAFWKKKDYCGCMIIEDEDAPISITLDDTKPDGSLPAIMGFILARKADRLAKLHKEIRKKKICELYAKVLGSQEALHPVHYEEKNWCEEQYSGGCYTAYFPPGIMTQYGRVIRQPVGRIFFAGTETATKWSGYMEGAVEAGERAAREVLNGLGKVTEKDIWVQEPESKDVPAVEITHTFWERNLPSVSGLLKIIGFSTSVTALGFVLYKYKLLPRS
Briefly: Inhibition of human recombinant MAO-A by multimode plate reader assay.

The species entered for a further data set is Homo sapiens. Briefly: Selectivity index, ratio of IC50 for recombinant human MAO-A to IC50 for recombinant human MAO-B. In outline: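 Selectivity index taken as IC50(hMAO-A)/IC50(hMAO-B). IC50 values are mean ± SEM from three experiments.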
The subject of data set [11] is PC-12. The data set is described as follows: Neuroprotective activity against H2O2-induced cytotoxicity in rat PC12 cells assessed as increase in cell viability at 10 uM by MTT assay. In kind it is functional. A digest of the protocol: (§1)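 PC12 cells exposed to 100 μM H2O2, with or without compound. Viability read by MTT reduction relative to control. Trolox 100 μM is the reference.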
A general note: Formazan colour is commonly taken as a measure of viable cells.

Data set [12] deals with PC-12. The data set is described as follows: Neuroprotective activity against H2O2-induced cytotoxicity in rat PC12 cells assessed as increase in cell viability at 1 uM by MTT assay. In kind it is functional. In outline:
as §1

Data set [13] can be described thus: Permeability of the compound by PAMPA. In kind it is ADME. As to conditions: read-out: permeability. In outline: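 PAMPA-BBB. Assay validated against 11 commercial drugs with reported permeability values.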
The nature of data set [14]: Acute toxicity in KM mouse assessed as abnormal behavior upto 1000 mg/kg, po administered as single dose measured for 14 days. In kind it is organism-based. Conditions: in vivo, 336 h, time 14 day. A digest of the protocol: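 Kunming mice, n = 10 per group, fasted overnight with free access to water, given one oral dose of 67.5, 125, 250, 500 or 1000 mg/kg. Housed on a 12 h light/dark cycle at 20–22 °C, 40–70% relative humidity. Abnormal behaviour and mortality observed continuously for the first 4 h, intermittently over the next 24 h, then occasionally to 14 days.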

Data set [15] is described as follows: Acute toxicity in KM mouse assessed as mortality upto 1000 mg/kg,po administered as single dose measured for 14 days. In kind it is organism-based. Conditions: in vivo, 336 h, time 14 day.

T1 sequence (P05067 whole entry): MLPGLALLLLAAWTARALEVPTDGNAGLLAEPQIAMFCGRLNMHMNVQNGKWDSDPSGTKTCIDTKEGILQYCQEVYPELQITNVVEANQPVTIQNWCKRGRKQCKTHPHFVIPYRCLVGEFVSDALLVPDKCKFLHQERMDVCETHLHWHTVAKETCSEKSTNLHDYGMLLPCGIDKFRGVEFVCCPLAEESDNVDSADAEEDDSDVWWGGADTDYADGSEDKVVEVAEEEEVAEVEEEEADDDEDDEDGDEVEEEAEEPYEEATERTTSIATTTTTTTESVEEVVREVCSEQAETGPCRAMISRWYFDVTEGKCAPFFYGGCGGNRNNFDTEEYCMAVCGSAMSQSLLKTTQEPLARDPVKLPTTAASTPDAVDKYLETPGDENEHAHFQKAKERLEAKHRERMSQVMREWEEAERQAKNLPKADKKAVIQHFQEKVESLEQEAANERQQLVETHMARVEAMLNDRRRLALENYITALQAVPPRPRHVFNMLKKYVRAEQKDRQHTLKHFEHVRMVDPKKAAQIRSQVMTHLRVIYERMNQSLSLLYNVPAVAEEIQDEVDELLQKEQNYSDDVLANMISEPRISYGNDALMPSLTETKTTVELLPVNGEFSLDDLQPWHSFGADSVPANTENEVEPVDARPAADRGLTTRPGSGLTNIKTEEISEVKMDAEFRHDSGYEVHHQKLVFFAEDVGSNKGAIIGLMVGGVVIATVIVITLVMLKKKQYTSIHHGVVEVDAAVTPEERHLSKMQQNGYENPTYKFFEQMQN
Acetylcholinesterase (Electrophorus electricus), sequence (O42275 24-633 limits assumed): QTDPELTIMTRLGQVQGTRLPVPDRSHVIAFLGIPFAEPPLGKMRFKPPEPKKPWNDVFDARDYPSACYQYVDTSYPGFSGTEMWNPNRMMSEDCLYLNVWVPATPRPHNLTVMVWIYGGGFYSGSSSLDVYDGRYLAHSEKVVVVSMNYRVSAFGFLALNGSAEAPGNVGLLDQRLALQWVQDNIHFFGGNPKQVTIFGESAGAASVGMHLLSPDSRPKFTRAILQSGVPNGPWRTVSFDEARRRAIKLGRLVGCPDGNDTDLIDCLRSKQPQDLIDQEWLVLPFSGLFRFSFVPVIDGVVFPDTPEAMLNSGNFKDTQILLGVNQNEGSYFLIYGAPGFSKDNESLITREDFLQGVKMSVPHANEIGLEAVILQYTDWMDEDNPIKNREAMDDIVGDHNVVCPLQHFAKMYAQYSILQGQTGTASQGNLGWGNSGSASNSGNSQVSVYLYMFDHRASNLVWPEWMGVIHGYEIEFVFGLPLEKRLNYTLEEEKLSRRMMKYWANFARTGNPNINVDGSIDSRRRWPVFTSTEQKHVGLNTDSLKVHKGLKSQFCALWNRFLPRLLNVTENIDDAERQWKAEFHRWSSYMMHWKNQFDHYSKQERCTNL
Acetylcholinesterase (Electrophorus electricus, UniProt O42275), sequence (O42275 whole entry): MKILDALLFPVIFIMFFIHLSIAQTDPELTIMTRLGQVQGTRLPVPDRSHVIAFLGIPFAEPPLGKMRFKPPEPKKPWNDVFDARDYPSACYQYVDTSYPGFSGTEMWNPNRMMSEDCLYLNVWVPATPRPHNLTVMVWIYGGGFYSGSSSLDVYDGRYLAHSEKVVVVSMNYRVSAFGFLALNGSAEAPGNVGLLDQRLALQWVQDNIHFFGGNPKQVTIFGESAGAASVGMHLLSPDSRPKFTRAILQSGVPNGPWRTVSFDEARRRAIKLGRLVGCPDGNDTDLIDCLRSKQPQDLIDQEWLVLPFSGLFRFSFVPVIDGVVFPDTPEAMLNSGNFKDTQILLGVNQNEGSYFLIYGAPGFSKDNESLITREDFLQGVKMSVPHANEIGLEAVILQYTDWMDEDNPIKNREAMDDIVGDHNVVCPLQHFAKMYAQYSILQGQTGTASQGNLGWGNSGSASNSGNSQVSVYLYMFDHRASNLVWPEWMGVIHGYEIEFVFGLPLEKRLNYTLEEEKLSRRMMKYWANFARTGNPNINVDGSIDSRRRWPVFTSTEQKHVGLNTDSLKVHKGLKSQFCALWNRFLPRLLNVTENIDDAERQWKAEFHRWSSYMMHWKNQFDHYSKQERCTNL
Butyrylcholinesterase, sequence (Q9JKC1 whole entry): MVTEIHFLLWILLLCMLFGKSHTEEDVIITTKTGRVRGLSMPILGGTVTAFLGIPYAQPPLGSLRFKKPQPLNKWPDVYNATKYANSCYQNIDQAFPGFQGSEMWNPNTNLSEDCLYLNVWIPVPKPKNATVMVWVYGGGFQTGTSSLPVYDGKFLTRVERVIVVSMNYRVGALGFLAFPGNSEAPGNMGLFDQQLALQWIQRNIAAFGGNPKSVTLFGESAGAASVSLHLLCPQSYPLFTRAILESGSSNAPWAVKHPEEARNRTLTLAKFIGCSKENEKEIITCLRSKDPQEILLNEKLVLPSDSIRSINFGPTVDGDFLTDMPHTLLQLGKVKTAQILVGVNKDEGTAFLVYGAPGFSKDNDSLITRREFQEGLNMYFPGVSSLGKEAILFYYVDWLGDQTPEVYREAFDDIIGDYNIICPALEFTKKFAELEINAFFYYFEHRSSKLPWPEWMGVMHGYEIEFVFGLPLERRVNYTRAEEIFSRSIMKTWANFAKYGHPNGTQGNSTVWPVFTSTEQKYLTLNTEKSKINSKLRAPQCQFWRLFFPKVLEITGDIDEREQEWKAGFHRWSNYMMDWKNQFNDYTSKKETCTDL

Usually IC50 stands for the midpoint of a concentration-inhibition curve. For orientation: inhibition means the change of the read-out against control, counted positive when it falls. Turning to `CCN(CCCCOc1ccc(C(=O)/C=C/c2ccc(N(C)C)cc2)c(O)c1)Cc1ccccc1N(C)C`, the Activity in [1] is 95.1%; in data set [2], 2.1; in the data set on PC-12 [11], 88.1%; with PC-12 [12], 70.9%; in data set [14] it was “Non-Toxic”; in [15], “Non-Toxic”. In addition, the IC50 stood at 130 nM at Acetylcholinesterase [3]; 236000 nM against Butyrylcholinesterase; 690 nM on Acetylcholinesterase [4]; 1000 nM in data set [9]; 18400 nM in [10]. The inhibition result in [5] and in data set [6] was “Active” in each case. In addition, the outcome in data set [7] was Active. In data set [8], this compound yielded an inhibition of 95.3%. In the data set listed under Homo sapiens, the Selectivity Index amounted to 18.4. For the same compound, the Papp in data set [13] stood at 13.4 ×10⁻⁶ cm/s.
